Compound activity as filed in PubChem.
RGS4 pot: RGS4 potentiators or activators, primary screen, cell-based, HEK293 M3R inducible RGS4, calcium flux; carbachol calcium flux Fluo4; active compounds read low; B-score at 10 µM; actives 0.92% (n = 310,000); AID 463111, 2010;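 active = B-score of the integrated calcium signal more than 4 SD below the library mean, with starting fluorescence not abnormally high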;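 note: negative B-score means reduced calcium response which marks RGS4 activation or potentiation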
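Assay system: HEK293 FlpIn-TREx cells, stable M3R, doxycycline-inducible RGS4 / Probe or stimulus: carbachol, ECmax concentration / Times: overnight RGS4 induction, 30 min dye load 37 °C, 20 min compound RT / Signal: kinetic calcium fluorescence imaging with Fluo4-AM dye, 2 µM / Measure: Agonist-evoked peak-minus-minimum fluorescence over baseline, integrated ratio, B score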
MrgX1 PAM: positive allosteric modulators of MrgX1, primary screen, HEK293 cells, Fluo-4 calcium flux. Mas-related G-protein coupled receptor member X1 (Homo sapiens), Q96LB2. FDSS; active compounds read high. B-score at 10 µM. actives 0.63% (n = 310,000);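 active = plate-corrected calcium response at least 3 library SD above typical, normal starting fluorescence, not activating the receptor alone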;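 note: compound read alongside a low EC10 to EC30 dose of BAM8-22 agonist; peak minus trough fluorescence over baseline measured at the second addition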
Target sequence (Q96LB2 whole entry, looked up): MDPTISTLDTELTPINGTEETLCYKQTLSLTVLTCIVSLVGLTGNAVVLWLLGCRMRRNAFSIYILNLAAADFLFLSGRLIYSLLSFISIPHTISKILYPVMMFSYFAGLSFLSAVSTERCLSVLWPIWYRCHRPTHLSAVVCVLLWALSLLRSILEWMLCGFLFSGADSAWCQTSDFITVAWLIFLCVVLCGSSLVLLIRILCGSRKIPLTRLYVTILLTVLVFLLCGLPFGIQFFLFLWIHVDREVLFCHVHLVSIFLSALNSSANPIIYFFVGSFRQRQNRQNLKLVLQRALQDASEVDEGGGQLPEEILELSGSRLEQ
MrgX1 agonist: agonists of human MrgX1 receptor, primary screen, HEK293 cells, Fluo-4 calcium flux; AID 588627, 2011; actives 0.44% (n = 310,000); Mas-related G-protein coupled receptor member X1 (Homo sapiens), Q96LB2; Fluo-4 calcium fluorescence, agonist mode; active compounds read high; B-score at 10 µM;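 active = calcium response B-score plate-corrected fluorescence ratio at least 3 library SD, with starting fluorescence B-score inside 5 SD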
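Material – MrgX1-expressing HEK293 cells · Input – 15,000 cells seeded per well · Dosing – compound as first of three additions · Times – overnight seeding, then 1 h dark dye loading · Measured by – kinetic Fluo-4 NW fluorescence of intracellular calcium · Read-out – B-scored fluorescence response ratio · Benchmarks – positive and negative control wells on each plate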
MrgX1 antag: antagonists of human MrgX1 receptor, primary screen, HEK293 cells, Fluo-4 calcium flux; BAM8-22 antagonism; active compounds read low; B-score at 10 µM; actives 1.3% (n = 310,000); AID 588676, 2011;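 active = calcium-response B-score plate-corrected more than 3 library SD below zero, starting fluorescence within 5 deviations, no agonist response on first addition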;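 note: peak minus trough fluorescence over baseline after final BAM8-22 challenge near maximal dose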
RGS4 inh: RGS4 inhibitors, primary screen, cell-based, HEK293 M3R inducible RGS4, calcium flux | B-score at 10 µM | Fluo-4 calcium flux; active compounds read high; triggered by carbachol at its EC20 | actives 0.45% (n = 310,000);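 active = B-score, a plate-corrected calcium signal, over three deviations above library mean, with baseline fluorescence within five deviations of library mean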;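 note: RGS4 expression induced by doxycycline in cells with stable M3 receptor; B-score is computed from the integrated fluorescence ratio over baseline after carbachol; higher B-score means a larger calcium signal and so more RGS4 inhibition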
Target sequence (P49798 whole entry, looked up): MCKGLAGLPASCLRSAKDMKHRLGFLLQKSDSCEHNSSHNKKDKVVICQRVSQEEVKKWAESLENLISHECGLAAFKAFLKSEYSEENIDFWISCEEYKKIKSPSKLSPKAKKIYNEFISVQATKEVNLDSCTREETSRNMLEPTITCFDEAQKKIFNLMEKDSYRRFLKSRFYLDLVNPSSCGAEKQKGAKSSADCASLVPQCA
RGS4 block valid: enhanced carbachol calcium response, M3R/RGS4 cells, RGS4 inhibitor project, cell-based, validation screen, HEK293 M3R/RGS4, calcium flux; shares compounds with RGS4 inh; carbachol calcium Fluo-4 fluorescence; carbachol added at its EC20; 0 = buffer wells, 100 = carbachol control; calcium response, % at 10 µM; actives 65% (n = 1,700);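 active = duplicate-averaged calcium response above the buffer-only control mean plus 5 SD of those controls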;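 note: integrated fluorescence ratio F max minus min over baseline F0; higher response in RGS4-induced cells means RGS4 inhibition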
M3R Ca ctr: carbachol calcium response in non-induced M3R cells, confirmation, counter-screen for RGS4 inhibitor project, cell-based, HEK293 M3R; activity (percent), % at 10 µM; shares compounds with RGS4 inh; carbachol calcium Fluo-4; submaximal (EC20) carbachol stimulus; buffer wells 0%, carbachol control wells 100%; actives 20% (n = 1,900); call rule not given here;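 note: RGS4 induction absent so cells express M3R without RGS4; higher means more calcium signal and flags a non-specific hit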
RGS4 inh ctr2: second counter-screen for RGS4 inhibitors: non-induced cells without carbachol. AID 493001. HEK293 M3R/RGS4 non-induced, Fluo-4 calcium, no carbachol; normalised: buffer wells 0%, carbachol wells 100%. shares compounds with RGS4 inh. actives 22% (n = 1,900). calcium response (agonist-mode artifact), % at 10 µM;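 active = duplicate-averaged calcium rise in uninduced cells above buffer wells' mean plus 5 SD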
* marks the source's active call; other numbers are inactive results; i = inactive; nt = no result shown. An excerpt weighted towards active compounds, which were near 3.5% of everything screened.

SMILES	RGS4 pot	MrgX1 PAM	MrgX1 agonist	MrgX1 antag	RGS4 inh	RGS4 block valid	M3R Ca ctr	RGS4 inh ctr2
Cc1ccccc1C1CC(c2ccccc2OC(F)F)Nc2ncnn21 (stereo not drawn)	i	i	i	i	5.26*	11.0%*	i	i
Cc1cc(Br)cc2c1N(C)C(=O)C2(c1ccc(O)cc1)c1ccc(O)cc1	i	i	i	i	27.1*	75.5%*	43.0%*	i
CCCCNC(=O)COC(=O)c1ccc(C)c(NC(=O)c2ccco2)c1	i	i	i	i	i	nt	nt	nt
Cc1ccc(C)c(S(=O)(=O)NCC(=O)Nc2sc3c(c2C(N)=O)CCC(C)C3)c1 (stereo not drawn)	i	i	i	i	i	nt	nt	nt
Cc1ccc(S(=O)(=O)N(Cc2ccc([N+](=O)[O-])cc2)C(=O)N2CCN(C)CC2)cc1	i	nt	nt	nt	i	nt	nt	nt
Cc1ccc(N=c2oc3cc(O)ccc3cc2C(N)=O)cc1	i	i	i	i	i	nt	i	i
CC(C)Sc1cc(N2CCCC2)nc(-c2ccc(F)cc2)n1	i	i	i	i	9.25*	25.5%*	i	i
COc1ccc(NC(=O)/C(Cl)=C(/Cl)S(=O)Cc2ccccc2)cn1 (stereo not drawn)	i	i	i	i	26.8*	45.5%*	i	i
COc1ccc(CNC(=O)CC2Sc3ccccc3NC2=O)cc1 (stereo not drawn)	i	i	i	i	i	nt	nt	nt
Clc1ccc(CN2CCN(c3ncccn3)CC2)cc1	i	i	i	i	i	nt	nt	nt
Oc1ccc(N=Nc2cccc(C(F)(F)F)c2)cc1C=Nc1ccc(N2CCOCC2)cc1	i	i	i	i	9.69*	27.5%*	46.5%*	i
Cc1ccc([C@H]2C(C#N)=C(N)Oc3cc(C)oc(=O)c32)o1	i	i	i	i	6.94*	25.5%*	i	i
C[C@@]12C(=O)N(c3ccc(F)cc3)C(=O)N1[C@@H]1c3ccccc3OC[C@@H]1[C@H]2c1ccccc1	i	i	i	i	i	nt	nt	nt
CC(C)Sc1cc(N2CCOCC2)nc(-c2ccccc2)n1	i	i	i	i	i	i	30.0%*	10.0%*
Cc1cc(C)c(S(=O)(=O)Nc2cccc(S(=O)(=O)NC3=NCCC3)c2)c(C)c1	i	i	i	i	4.85*	i	i	i
O=C(COC(=O)C(O)c1ccccc1)NC12CC3CC(CC(C3)C1)C2 (stereo not drawn)	i	i	i	i	i	nt	nt	nt
OCC[C@@H]1C[C@H](O)[C@@H](O)[C@]2(Cc3ccccc3CO2)O1	i	i	i	i	i	nt	nt	nt
CC(=O)c1c(C)oc2c1cc(NS(=O)(=O)c1ccc(C(=O)O)cc1)c1ccccc12	i	i	i	i	i	nt	i	i
Cc1ccc(-c2cc(C(=O)N/N=C/c3c[nH]c4ccccc34)[nH]n2)cc1	i	nt	nt	nt	i	i	i	i
COc1cc(/C=C2/C(=O)NN(c3ccccc3)C2=O)cc(Br)c1O	i	i	31.3*	i	5.72*	5.5%*	i	i
CC(C)NCC(O)c1cc(O)cc(O)c1 (stereo not drawn)	i	i	i	i	4.82*	22.0%*	52.0%*	i
CCOC(=O)[C@@H]1[C@H]2COc3ccccc3[C@@H]2N2C(=O)N(c3ccccc3)C(=O)[C@]12C	i	i	i	i	i	i	i	i
Cc1c(CNC(=O)C2CC2)c(-n2cccc2)n(Cc2ccccc2)c1C	i	i	i	i	i	nt	nt	nt
CCC(C)Nc1nc2c(c(=O)[nH]c(=O)n2C)n1CCC(C)C (stereo not drawn)	i	i	i	i	i	i	i	i
O=C(NNS(=O)(=O)c1ccc2ccccc2c1)C1CCN(Cc2ccccc2)CC1	i	i	i	i	i	nt	nt	nt
SMILES	RGS4 pot	MrgX1 PAM	MrgX1 agonist	MrgX1 antag	RGS4 inh	RGS4 block valid	M3R Ca ctr	RGS4 inh ctr2
COc1ccc(Oc2ncccc2[N+](=O)[O-])cc1	i	i	i	i	12.6*	i	i	i
CCCc1[nH]nc2c1C(c1cn[nH]c1-c1ccc(F)cc1)C(C#N)=C(N)O2 (stereo not drawn)	i	i	i	i	16.4*	38.5%*	43.5%*	15.0%*
Cc1cc(C)c(C#N)c(SCCN2CCOCC2)n1	i	i	i	i	i	nt	nt	nt
Cc1cccc(N=c2oc3cc(O)ccc3cc2C(N)=O)c1	i	i	i	i	4.71*	6.0%*	i	30.5%*
O=C(OC(C(=O)NCc1ccc2c(c1)OCO2)c1ccncc1)c1ccc(Cl)nc1 (stereo not drawn)	i	i	i	i	i	nt	nt	nt
O=S(=O)(/N=C(/Sc1ccccc1)c1ccccc1)c1ccccc1	i	i	i	i	13*	15.5%*	i	21.5%*
CCOC(=O)C1(Cc2ccccc2C(F)(F)F)CCN(C2CCN(C(C)=O)CC2)CC1	i	i	i	i	i	nt	nt	nt
O=C(/C=C/c1ccnc2ccccc12)c1cccs1	i	i	i	i	13.5*	18.5%*	41.0%*	i
O=C(CC12CC3CC(CC(C3)C1)C2)NCc1ccc(F)cc1	i	i	i	i	i	nt	nt	nt
